Measurements taken from ChEMBL document CHEMBL1649165, “Activity profile in vitro of micafungin against Spanish clinical isolates of common and emerging species of yeasts and molds” (2009).
Converted amounts (≈) assume the structure as drawn.

How the values were obtained:
Format in all cases: functional
[1] = test system: Fusarium solani; test: Antimicrobial activity against Fusarium solani by broth microdilution method
Procedure, shortened: (§1)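 Filamentous fungus clinical isolates tested by the AFST-EUCAST reference broth microdilution method for moulds. For echinocandins, the endpoint was the minimum effective concentration: the lowest drug concentration giving aberrant hyphal growth, read with an inverted microscope.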

[2] = test system: Alternaria alternata; test: Antimicrobial activity against Alternaria alternata by broth microdilution method
Procedure, shortened: (§2)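 Clinical mould isolates, tested by broth microdilution using the AFST-EUCAST reference method for filamentous fungi. For echinocandins, the endpoint was the minimum effective concentration: the lowest drug concentration giving aberrant hyphal growth, read with an inverted microscope.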

[3] = test system: Aspergillus ustus; test: Antimicrobial activity against Aspergillus ustus by broth microdilution method; procedure, shortened: as §2
[4] = test system: Rhodotorula glutinis; test: Antimicrobial activity against Rhodotorula glutinis by broth microdilution method
Procedure, shortened: (§3)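 Nonfermentative yeast clinical isolates (Rhodotorula, Trichosporon) tested by broth microdilution. The EUCAST yeast recommendations were followed strictly, with one minor modification to improve growth. MIC was read as the endpoint.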

[5] = Antimicrobial activity against Rhizopus microsporus by broth microdilution method; procedure, shortened: as §1
[6] = test system: Aureobasidium pullulans; test: Antimicrobial activity against Aureobasidium pullulans by broth microdilution method
[7] = test system: Aspergillus niger; test: Antimicrobial activity against Aspergillus niger by broth microdilution method; procedure, shortened: as §2
[8] = test system: Scopulariopsis brevicaulis; test: Antimicrobial activity against Scopulariopsis brevicaulis by broth microdilution method; procedure, shortened: as §1
[9] = test system: Mucor; test: Antimicrobial activity against Mucor spp.by broth microdilution method; procedure, shortened: as §1
[10] = test system: Rhodotorula mucilaginosa; test: Antimicrobial activity against Rhodotorula mucilaginosa by broth microdilution method; procedure, shortened: as §3
[11] = test system: Papiliotrema laurentii; test: Antimicrobial activity against Cryptococcus laurentii by broth microdilution method
Procedure, shortened: (§4)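 Clinical isolates of nonfermentative yeasts, tested by broth microdilution following EUCAST recommendations. The only change from that method was a minor modification to improve growth.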

[12] = test system: Diutina rugosa; test: Antimicrobial activity against Candida rugosa by broth microdilution method
Procedure, shortened: (§5)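 Clinical isolates from human patients, tested by broth microdilution using the AFST-EUCAST reference procedure for fermentative yeasts. The MIC was read per that reference method.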

[13] = test system: Naganishia albida; test: Antimicrobial activity against Cryptococcus albidus by broth microdilution method; procedure, shortened: as §4
[14] = test system: Debaryomyces hansenii; test: Antimicrobial activity against Candida famata by broth microdilution method; procedure, shortened: as §5
[15] = test system: Paecilomyces variotii; test: Antimicrobial activity against Paecilomyces variotii by broth microdilution method; procedure, shortened: as §1
[16] = test system: Aspergillus terreus; test: Antimicrobial activity against Aspergillus terreus by broth microdilution method; procedure, shortened: as §2
[17] = test system: Fusarium verticillioides; test: Antimicrobial activity against Fusarium verticillioides by broth microdilution method; procedure, shortened: as §1
[18] = test system: Beauveria bassiana; test: Antimicrobial activity against Beauveria bassiana by broth microdilution method; procedure, shortened: as §2
[19] = test system: Magnusiomyces capitatus; test: Antimicrobial activity against Dipodascus capitatus by broth microdilution method
[20] = test system: Fennellia nivea; test: Antimicrobial activity against Aspergillus niveus by broth microdilution method; procedure, shortened: as §2
[21] = test system: Fusarium equiseti; test: Antimicrobial activity against Fusarium equiseti by broth microdilution method; procedure, shortened: as §2
[22] = test system: Aspergillus flavus; test: Antimicrobial activity against Aspergillus flavus by broth microdilution method; procedure, shortened: as §2
[23] = test system: Trichosporon; test: Antimicrobial activity against Trichosporon spp. by broth microdilution method; procedure, shortened: as §3
[24] = test system: Trichosporon ovoides; test: Antimicrobial activity against Trichosporon ovoides by broth microdilution method; procedure, shortened: as §3
[25] = test system: Clavispora lusitaniae; test: Antimicrobial activity against Candida lusitaniae by broth microdilution method; procedure, shortened: as §5
[26] = test system: Trichosporon asahii; test: Antimicrobial activity against Trichosporon asahii by broth microdilution method; procedure, shortened: as §3
[27] = test system: Cunninghamella bertholletiae; test: Antimicrobial activity against Cunninghamella bertholletiae by broth microdilution method; procedure, shortened: as §2
[28] = test system: Rhizomucor; test: Antimicrobial activity against Rhizomucor spp.by broth microdilution method; procedure, shortened: as §1
[29] = test system: Aspergillus versicolor; test: Antimicrobial activity against Aspergillus versicolor by broth microdilution method; procedure, shortened: as §2
[30] = test system: Exophiala dermatitidis; test: Antimicrobial activity against Exophiala dermatitidis by broth microdilution method
[31] = test system: Fusarium oxysporum; test: Antimicrobial activity against Fusarium oxysporum by broth microdilution method; procedure, shortened: as §2
[32] = test system: Saksenaea vasiformis; test: Antimicrobial activity against Saksenaea vasiformis by broth microdilution method; procedure, shortened: as §1
[33] = test system: Aspergillus; test: Antimicrobial activity against Aspergillus spp. by broth microdilution method; procedure, shortened: as §2
[34] = test system: Lewia infectoria; test: Antimicrobial activity against Alternaria infectoria by broth microdilution method; procedure, shortened: as §2
[35] = test system: Paecilomyces lilacinus; test: Antimicrobial activity against Paecilomyces lilacinus by broth microdilution method; conditions: Purpureocillium lilacinum; procedure, shortened: as §1
[36] = test system: Neurospora sitophila; test: Antimicrobial activity against Chrysonilia sitophila by broth microdilution method; procedure, shortened: as §2
[37] = test system: Scedosporium apiospermum; test: Antimicrobial activity against Scedosporium apiospermum by broth microdilution method; procedure, shortened: as §1
[38] = test system: Pichia kudriavzevii; test: Antimicrobial activity against Candida krusei by broth microdilution method; procedure, shortened: as §5
[39] = test system: Trichosporon dermatis; test: Antimicrobial activity against Trichosporon dermatis by broth microdilution method; conditions: Cutaneotrichosporon dermatis; procedure, shortened: as §3
[40] = test system: Aspergillus nidulans; test: Antimicrobial activity against Aspergillus nidulans by broth microdilution method; procedure, shortened: as §2
[41] = test system: Candida parapsilosis; test: Antimicrobial activity against Candida parapsilosis by broth microdilution method; conditions: Lodderomyces parapsilosis; procedure, shortened: as §5
[42] = test system: Lecythophora hoffmannii; test: Antimicrobial activity against Lecythophora hoffmannii by broth microdilution method; conditions: Coniochaeta hoffmannii; procedure, shortened: as §1
[43] = test system: Cladosporium; test: Antimicrobial activity against Cladosporium spp. by broth microdilution method; procedure, shortened: as §2
[44] = test system: [Candida] intermedia; test: Antimicrobial activity against Candida intermedia by broth microdilution method; conditions: Sungouiella intermedia; procedure, shortened: as §5
[45] = test system: Fusarium reticulatum; test: Antimicrobial activity against Fusarium reticulatum by broth microdilution method; procedure, shortened: as §1
[46] = test system: Coprinellus domesticus; test: Antimicrobial activity against Hormographiella verticillata by broth microdilution method; procedure, shortened: as §1

C[C@@H]1[C@H](O)[C@@H](C)/C=C/C=C/C=C/C=C/C=C/C=C/C=C/[C@H](O[C@@H]2O[C@H](C)[C@@H](O)[C@H](N)[C@@H]2O)C[C@@H]2O[C@](O)(C[C@@H](O)C[C@@H](O)[C@H](O)CC[C@@H](O)C[C@@H](O)CC(=O)O[C@H]1C)C[C@H](O)[C@H]2C(=O)O [AMPHOTERICIN B]
MIC50 [1]: 1 µg/mL (≈ 1.08 µM)
MIC90 [1]: 2 µg/mL (≈ 2.16 µM)
MIC50 [2]: 0.5 µg/mL (≈ 0.541 µM)
MIC90 [2]: > 16 µg/mL
MIC50 [3]: 0.5 µg/mL (≈ 0.541 µM)
MIC90 [3]: > 16 µg/mL
MIC50 [4]: 0.5 µg/mL (≈ 0.541 µM)
MIC90 [4]: 8 µg/mL (≈ 8.66 µM)
MIC50 [5]: 2 µg/mL (≈ 2.16 µM)
MIC90 [5]: > 16 µg/mL
MIC50 [6]: 0.25 µg/mL (≈ 0.271 µM)
MIC90 [6]: 1 µg/mL (≈ 1.08 µM)
MIC50 [7]: 0.25 µg/mL (≈ 0.271 µM)
MIC90 [7]: 0.25 µg/mL (≈ 0.271 µM)
MIC50 [8]: 0.5 µg/mL (≈ 0.541 µM)
MIC90 [8]: > 16 µg/mL
MIC50 [9]: 0.12 µg/mL (≈ 0.13 µM)
MIC90 [9]: 1 µg/mL (≈ 1.08 µM)
MIC50 [10]: 0.12 µg/mL (≈ 0.13 µM)
MIC90 [10]: 0.5 µg/mL (≈ 0.541 µM)
MIC50 [11]: 0.5 µg/mL (≈ 0.541 µM)
MIC90 [11]: 8 µg/mL (≈ 8.66 µM)
MIC50 [12]: 0.12 µg/mL (≈ 0.13 µM)
MIC90 [12]: 1 µg/mL (≈ 1.08 µM)
MIC50 [13]: 0.5 µg/mL (≈ 0.541 µM)
MIC90 [13]: 8 µg/mL (≈ 8.66 µM)
MIC50 [14]: 0.12 µg/mL (≈ 0.13 µM)
MIC90 [14]: 1 µg/mL (≈ 1.08 µM)
MIC50 [15]: 0.03 µg/mL (≈ 0.0325 µM)
MIC90 [15]: 0.5 µg/mL (≈ 0.541 µM)
MIC50 [16]: 1 µg/mL (≈ 1.08 µM)
MIC90 [16]: 4 µg/mL (≈ 4.33 µM)
MIC50 [17]: 2 µg/mL (≈ 2.16 µM)
MIC90 [17]: 4 µg/mL (≈ 4.33 µM)
MIC50 [18]: 0.5 µg/mL (≈ 0.541 µM)
MIC90 [18]: > 16 µg/mL
MIC50 [19]: 0.5 µg/mL (≈ 0.541 µM)
MIC90 [19]: 0.5 µg/mL (≈ 0.541 µM)
MIC50 [20]: 0.5 µg/mL (≈ 0.541 µM)
MIC90 [20]: > 16 µg/mL
MIC50 [21]: 0.5 µg/mL (≈ 0.541 µM)
MIC90 [21]: > 16 µg/mL
MIC50 [22]: 1 µg/mL (≈ 1.08 µM)
MIC90 [22]: 2 µg/mL (≈ 2.16 µM)
MIC50 [23]: 0.5 µg/mL (≈ 0.541 µM)
MIC90 [23]: 8 µg/mL (≈ 8.66 µM)
MIC50 [24]: 0.5 µg/mL (≈ 0.541 µM)
MIC90 [24]: 8 µg/mL (≈ 8.66 µM)
MIC50 [25]: 0.06 µg/mL (≈ 0.0649 µM)
MIC90 [25]: 0.12 µg/mL (≈ 0.13 µM)
MIC50 [26]: 8 µg/mL (≈ 8.66 µM)
MIC90 [26]: > 16 µg/mL
MIC50 [27]: 2 µg/mL (≈ 2.16 µM)
MIC90 [27]: > 16 µg/mL
MIC50 [28]: 2 µg/mL (≈ 2.16 µM)
MIC90 [28]: > 16 µg/mL
MIC50 [29]: 1 µg/mL (≈ 1.08 µM)
MIC90 [29]: 2 µg/mL (≈ 2.16 µM)
MIC50 [30]: 0.25 µg/mL (≈ 0.271 µM)
MIC90 [30]: 1 µg/mL (≈ 1.08 µM)
MIC50 [31]: 1 µg/mL (≈ 1.08 µM)
MIC90 [31]: 2 µg/mL (≈ 2.16 µM)
MIC50 [32]: 2 µg/mL (≈ 2.16 µM)
MIC90 [32]: > 16 µg/mL
MIC50 [33]: 0.5 µg/mL (≈ 0.541 µM)
MIC90 [33]: > 16 µg/mL
MIC50 [34]: 0.06 µg/mL (≈ 0.0649 µM)
MIC90 [34]: > 16 µg/mL
MIC50 [35]: > 16 µg/mL
MIC90 [35]: > 16 µg/mL
MIC50 [36]: 0.5 µg/mL (≈ 0.541 µM)
MIC90 [36]: > 16 µg/mL
MIC50 [37]: 4 µg/mL (≈ 4.33 µM)
MIC90 [37]: > 16 µg/mL
MIC50 [38]: 0.5 µg/mL (≈ 0.541 µM)
MIC90 [38]: 0.5 µg/mL (≈ 0.541 µM)
MIC50 [39]: 0.5 µg/mL (≈ 0.541 µM)
MIC90 [39]: 8 µg/mL (≈ 8.66 µM)
MIC50 [40]: 1 µg/mL (≈ 1.08 µM)
MIC90 [40]: 4 µg/mL (≈ 4.33 µM)
MIC50 [41]: 0.12 µg/mL (≈ 0.13 µM)
MIC90 [41]: 0.25 µg/mL (≈ 0.271 µM)
MIC50 [42]: 0.25 µg/mL (≈ 0.271 µM)
MIC90 [42]: 1 µg/mL (≈ 1.08 µM)
MIC50 [43]: 0.25 µg/mL (≈ 0.271 µM)
MIC90 [43]: 1 µg/mL (≈ 1.08 µM)
MIC50 [44]: 0.12 µg/mL (≈ 0.13 µM)
MIC90 [44]: 1 µg/mL (≈ 1.08 µM)
MIC50 [45]: 0.5 µg/mL (≈ 0.541 µM)
MIC90 [45]: > 16 µg/mL
MIC50 [46]: 0.5 µg/mL (≈ 0.541 µM)
MIC90 [46]: > 16 µg/mL
